DENV2 CPE rescue: inhibitors of DENV2 cytopathic effect, primary screen, cell-based, plate reader, single concentration. DENV2-infected cells, cytopathic effect rescue. CPE inhibition, % at 9.99 µM. 350,000 tested, 1.7% active; in the data active means CPE inhibition above about 20%, passing the limit was not always enough; inconclusive means no clear call, values can overlap the other calls; tested in BHK-21 cells;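 further: 0% = median of neutral control wells and 100% = median of positive control wells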
E-sel inducer: E-selectin induction in HUVECs, primary screen, imaging, HUVEC, immunofluorescence imaging, single point | 260,000 tested, 0.37% active | activation, % at 7.58 µM | normalized: neutral wells 0, TNF-alpha wells 100 | AID 686992, 2013 | P16581;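 active means mean E-selectin-positive cell signal at least 10% of the positive control, reached in at least 60% of replicates, without over 20% cell loss; inconclusive means no rule given, readout overlaps actives, possibly toxicity-flagged; inactive means the rest, including those meeting only one limit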
Target sequence (P16581 whole entry, looked up): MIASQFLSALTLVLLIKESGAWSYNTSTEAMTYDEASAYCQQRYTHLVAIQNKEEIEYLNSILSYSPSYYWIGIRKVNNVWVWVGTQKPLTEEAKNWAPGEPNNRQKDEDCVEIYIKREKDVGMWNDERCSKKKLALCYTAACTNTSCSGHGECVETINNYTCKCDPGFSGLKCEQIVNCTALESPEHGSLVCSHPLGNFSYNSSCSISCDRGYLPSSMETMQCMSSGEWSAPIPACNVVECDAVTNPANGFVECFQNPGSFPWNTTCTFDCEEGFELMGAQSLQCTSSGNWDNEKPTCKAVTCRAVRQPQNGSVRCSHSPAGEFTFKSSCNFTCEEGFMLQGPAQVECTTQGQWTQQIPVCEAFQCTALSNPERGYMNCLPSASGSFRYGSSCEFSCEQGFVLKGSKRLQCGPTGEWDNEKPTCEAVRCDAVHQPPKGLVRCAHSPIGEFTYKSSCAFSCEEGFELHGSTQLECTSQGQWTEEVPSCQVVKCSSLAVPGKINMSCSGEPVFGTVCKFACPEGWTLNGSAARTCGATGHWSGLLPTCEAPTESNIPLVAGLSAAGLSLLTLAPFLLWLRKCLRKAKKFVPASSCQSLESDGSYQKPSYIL
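Test system: HUVEC; input: 3,000 HUVEC/well; measured by: immunofluorescence imaging; read-out: % PE-positive cells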
C2C12 statin: suppressors of statin myotoxicity in C2C12 myotubes, primary screen, cell-based, single point, plate reader | 330,000 tested, 0.78% active | AID 602340, 2012 | rescue of ATP level, % at 7.49 µM | C2C12 myotubes + simvastatin, ATP luminescence, 48 h; scaled: DMSO 0, geranylgeraniol control 100;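 active means mean ATP rescue above about 67%, or every replicate alone reaching that limit, limit read from the data, passing the limit was not always enough; inconclusive means no clear call, values can overlap the other calls; inactive means mean under the limit and some replicate under it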;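 further: myotubes were challenged with 10 µM simvastatin during compound exposure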
The depositor's hits bear a star; ? = inconclusive; . = no result given. Rows were chosen to be rich in hits. Some 2.2% of all compounds tested hit in one or more screens of this group.

SMILES	DENV2 CPE rescue	E-sel inducer	C2C12 statin
Cc1ccc(C(=O)NCCNc2ncc(C(F)(F)F)cc2Cl)cc1[N+](=O)[O-]	-1	0	-15
C[C@@H]1CN([C@H](C)CO)C(=O)c2cccc(NS(=O)(=O)c3ccccc3)c2O[C@H]1CN(C)C(=O)Nc1ccccc1	-7	.	36
Cc1noc(C)c1NC(=O)Nc1ccc2c(c1)C(=O)N([C@@H](C)CO)C[C@H](C)[C@H](CN(C)S(C)(=O)=O)O2	?	-11	-22
CNC(=O)C[C@H]1CC[C@H]2[C@@H](COc3ccc(NC(=O)c4ccc5c(c4)OCO5)cc3C(=O)N2C)O1	0	0	-2
O=S(=O)(Cc1ccccc1)N1CCCCN2[C@H](C1)[C@H](c1ccc(-c3cccnc3)cc1)[C@@H]2CO	-6	0	21
COc1ccc(NC(=O)N2CCCCN3[C@H](C2)[C@@H](c2ccc(-c4ccccc4F)cc2)[C@@H]3CO)cc1	-25	1	-72
CCOC(=O)c1ccc(N2C(=O)CC(SCC(=O)Nc3ccc(S(N)(=O)=O)cc3)C2=O)cc1 (centres undefined)	-5	.	.
C=CCn1c(=O)c(C(=O)Nc2ccc(C)cn2)c(O)c2ccccc21	-2	.	-6
C[C@@H]1CN([C@@H](C)CO)S(=O)(=O)c2ccc(C#CC3CCCC3)cc2O[C@@H]1CN(C)C	18	0	22
COc1ccc(CN2C[C@@H](O)COC[C@@H]3O[C@@H](CC(=O)N(C)C)CC[C@H]32)cc1	9	0	6
CC(C)C(=O)Nc1ccc2c(c1)C(=O)N(C)[C@H]1CC[C@@H](CC(=O)NCCc3ccccc3)O[C@@H]1CO2	4	1	3
CCC(=O)N(C)C[C@H]1Oc2cc(C#CC(C)C)ccc2S(=O)(=O)N([C@@H](C)CO)C[C@@H]1C	-8	0	11
Cc1c(Cl)cccc1NC(=O)CNC(=O)Cc1n[nH]c(=O)c2ccccc12	7	0	110*
CNC(=O)NNC(=O)c1onc(-c2c(Cl)cccc2Cl)c1C(=O)OC	11	.	-10
Cc1noc(C)c1S(=O)(=O)Nc1ccc2c(c1)CC(=O)N([C@H](C)CO)C[C@H](C)[C@@H](CN(C)C(=O)NC1CCCCC1)O2	7	2	17
CCCN(C)C[C@@H]1Oc2ncc(C#CCC(C)C)cc2C(=O)N([C@H](C)CO)C[C@H]1C	3	0	8
COCC(=O)N(C)C[C@H]1Oc2ncc(-c3ccc(C#N)cc3)cc2C(=O)N([C@@H](C)CO)C[C@@H]1C	-2	2	11
COc1ccccc1[N+](=O)[O-]	-8	.	-3
CCn1c(CN2c3ccccc3Sc3ccccc32)n[nH]c1=S	13	0	86*
O=c1[nH]c2ccc(NC(=S)Nc3ccc(Cl)cc3Cl)cc2[nH]1	.	.	139*
CC(=O)N1[C@H](CO)[C@H](c2ccc(C3=CCCCC3)cc2)[C@@H]1CNC(=O)CN(C)C	-10	0	-7
O=C(C[C@@H]1CC[C@H]2[C@@H](COC[C@@H](O)CN2S(=O)(=O)c2ccccc2)O1)N1CCc2ccccc2C1	4	0	7
COCC(=O)Nc1ccc2c(c1)[C@H]1C[C@@H](CC(=O)NCc3ccc(OC)cc3)O[C@@H](CO)[C@H]1O2	4	0	0
COc1ccc(-c2ncc3ccccn23)cc1	.	.	99*
CNc1ccccc1C(C)(C)c1cc(-c2cccc(OC)c2)no1	5	46*	.
SMILES	DENV2 CPE rescue	E-sel inducer	C2C12 statin
NC(=O)CSc1nc2cccnc2n1-c1ccc(F)cc1	12	0	1
CC(C)(C)[S@](=O)N1Cc2cc(C(=O)N3CCCCC3)nc(-c3cccc(-c4ccc(C#N)cc4)c3)c2[C@@H]1CCO	1	0	-6
CCOC(=O)c1c(NC(=O)c2ccno2)c2cc([N+](=O)[O-])ccc2n1C	84*	.	.
CCN(CC)CCCC(C)Nc1nccc2c(Cl)cccc12 (centres undefined)	49*	0	-6
COCCNC(=O)C1CCCN(Cc2ccccc2)CC1 (centres undefined)	-3	0	-1
COc1ccc(S(=O)(=O)N(C)C[C@H]2OCCCC[C@H](C)Oc3ccc(NS(C)(=O)=O)cc3C(=O)N([C@H](C)CO)C[C@@H]2C)cc1	20*	0	.
C#CCSc1nc(=O)c2cccnc2n1-c1ccc(C)cc1	4	1	132*
CN1CCCCN2[C@@H](CO)[C@H](c3ccc(-c4ccccc4)cc3)[C@@H]2C1	32*	0	7
CC(C)C[C@H](NC(=O)c1nc[nH]c1C(=O)NC1CCN(C(=O)OC(C)(C)C)CC1)C(=O)OCc1ccccc1	6	.	7
Cc1ccc(C(NC(=O)C2CCN(Cc3ccc(Oc4ccccc4)cc3)CC2)c2ccccn2)cc1 (centres undefined)	4	0	-5
C[C@@H]1CN([C@@H](C)CO)C(=O)c2cc(NS(=O)(=O)c3ccc(Cl)cc3)ccc2O[C@H]1CN(C)Cc1ccc(C(=O)Nc2ccccc2N)cc1	-5	0	36
C[C@H]1CN([C@@H](C)CO)C(=O)c2cccc(NC(=O)Nc3ccccc3)c2O[C@@H]1CN(C)Cc1ccc(C(F)(F)F)cc1	3	1	10
Cc1cc(C)cc(C(=O)N(C)C2CCCN(Cc3ccccc3F)C2)c1 (centres undefined)	12	.	-9
O=C(/C=C/c1ccc(Cl)cc1Cl)NC(=S)Nc1ccccn1	.	.	1
CC1(C(=O)NCc2cccs2)Cc2c(-c3cccc(C(F)(F)F)c3)ccnc2O1 (centres undefined)	27*	0	-26
CO[C@@H]1CN(C)C(=O)c2ccc(NC(=O)C3CCOCC3)cc2OC[C@@H](C)N(C)C[C@@H]1C	.	2	4
CCOC(=O)C1=C(N)c2ccccc2CC1C(C)C (centres undefined)	.	.	123*
Cc1ccc(S(=O)(=O)N2CC[C@H]3[C@H](CO)Nc4ccc(-c5ccccc5F)cc4[C@H]32)cc1	18	-1	14
CC(C)NC(=O)NCC[C@@H]1CC[C@H](NC(=O)CCN2CCCCC2)[C@@H](CO)O1	-1	0	-8
Cn1nnnc1SCC(=O)N1CCCc2ccccc21	.	.	-11

Screens as filed in PubChem.
